Published values pooled from the literature.
Each line is one published result; the experiments were not run side by side.
Target: Calcium/calmodulin-dependent protein kinase type II subunit delta (CAMK2D, Homo sapiens, UniProt Q13557)

Structure (SMILES) | assay | conditions | remaining binding [%]
CC1CCCN1c1nccc(-c2cnn3ncccc23)n1 (stereo not shown) | binding | 1 µM | 100
O=C(c1ccc(Nc2nccc(-c3cc4ccccc4s3)n2)cc1)N1CCC(N2CCCC2)CC1 | binding, competition with immobilised ligand | 1 µM | 81
CCN1CCN(Cc2ccc(C(=O)Nc3ccc(C)c(Oc4ccc5c(c4)CC(=O)N5)c3)cc2C(F)(F)F)CC1 | binding, competition with immobilised ligand | 1 µM | 100
CNC(=O)Nc1ccc2c(c1)CC[C@@]21OC(=O)N(CC(=O)N(Cc2ccc(F)cc2)[C@@H](C)C(F)(F)F)C1=O | cell-free assay, competition with immobilised ligand | 1 µM | 91
Nc1ncc2c(n1)-c1c([nH]c3ccc(C#CC4CC4)cc13)CCCC2 | binding, competition with immobilised ligand | 1 µM | 95
COc1cnc(Nc2cccc(S(N)(=O)=O)c2)nc1N1CCN(c2ccccc2)C(=O)C1 | binding, competition with immobilised ligand | 1 µM | 100
COc1cc(-c2cn(C3CCc4ccccc4N(CC(F)(F)F)C3=O)nn2)ccc1-n1ccc(C)n1 (stereo not shown) | cell-free assay, competition with immobilised ligand | 1 µM | 100
O=C(NCCCN1CCOCC1)c1ccc(Nc2ncc(Cl)c(-c3ccc(Cl)s3)n2)cc1 | binding, competition with immobilised ligand | 1 µM | 83
CCS(=O)(=O)c1cc2cc(C[C@](O)(CC(C)(C)c3ccc(F)cc3C(N)=O)C(F)(F)F)[nH]c2cn1 | cell-free assay, competition with immobilised ligand | 1 µM | 100
O=C(Nc1c[nH]nc1C(=O)NC1CCNCC1)c1cc(F)cc(F)c1 | binding, competition with immobilised ligand | 1 µM | 100
Cc1cnn2ncc(-c3ccnc(N(C)C)n3)c2c1 | binding | 1 µM | 78
C[C@H](c1cccc(C#N)c1)n1cc(Cl)cc(C(N)=O)c1=N | cell-free assay, competition with immobilised ligand | 1 µM | 100
C[C@@H]1CCN(c2nccc(-c3cnn4ncccc34)n2)C1 | binding | 1 µM | 100
C=CC(=O)N1CCC(C(=O)NCC(=O)N2CCN(c3nc(-c4cnc(N)nc4C(F)F)nc(N4CCOCC4)n3)CC2)CC1 | binding, competition with immobilised ligand | 1 µM | 100
CN(C)c1nccc(-c2cnn3ncccc23)n1 | binding | 1 µM | 100
Cc1cnc(Nc2ccc(C(=O)N3CCC(N4CCCC4)CC3)cc2)nc1-c1cc2ccccc2s1 | binding, competition with immobilised ligand | 1 µM | 73
c1cnn2ncc(-c3ccnc(N4CCC45COC5)n3)c2c1 | binding | 1 µM | 83
COc1ccc2cc(OCC3(C(=O)O)CN(C(=O)c4ccc(F)cc4)C3)ccc2c1 | cell-free assay, competition with immobilised ligand | 1 µM | 100
CN(c1nccc(-c2cnn3ncccc23)n1)C1CC1 | binding | 1 µM | 100
CCc1ccccc1C(=O)Nc1n[nH]c2c(C)c(F)c(C3C(C#N)=C(C)N(C)C(C)=C3C#N)cc12 | cell-free assay, competition with immobilised ligand | 1 µM | 78
N[C@@H]1CCN(c2nccc(-c3cnn4ncccc34)n2)C1 | binding | 1 µM | 100
FC(F)(F)Oc1cccc(-c2cnc3ccc(-c4ccncc4)nn23)c1 | cell-free assay, competition with immobilised ligand | 5 µM | 33
